ChEMBL document CHEMBL3244412, “Benzopyrones. 14. Synthesis and antiallergic properties of some N-tetrazolylcarboxamides and related compounds” (1978)
Values after ≈ are worked out from the molar mass of the structure shown.

Legend:
[1] = Antianaphylactic activity in rat mast cells assessed as inhibition of DNP-ovalbumin-induced histamine release after 15 mins by superfusion assay; type: functional; settings: Mast cell, 0.25 h, read-out: ED50 (the source's name)
Summary of the method: (§1)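 Peritoneal and pleural cells from male albino rats were washed, sensitized with 1:10 rat reaginic anti-DNP-ovalbumin serum for 2 h at 37 °C, and resuspended at 1.2-1.7 × 10⁵ mast cells/mL. Compound and DNP-ovalbumin were added together and incubated for 15 min at 37 °C. Supernatant (free) and lysed-cell (residual) histamine were assayed by guinea pig ileum superfusion bioassay. Inhibition of net histamine release was used to derive EC50 from dose ranging against the reference compound.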

[2] = system: Rattus norvegicus; assay: Antiallergic activity in po dosed rat assessed as inhibition of DNP-ovalbumin-induced passive cutaneous anaphylaxis administered 10 mins prior to DNP-ovalbumin-challenge; type: functional
Summary of the method: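 This rat passive cutaneous anaphylaxis model used reaginic anti-DNP-ovalbumin serum given intradermally, iv DNP-ovalbumin with Evans blue 48 h later, and weal scoring. Rats were starved overnight and dosed orally with the compound in aqueous solution 10 min before iv antigen challenge. ED50 was calculated with 95% confidence limits, assuming a log-linear dose response.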

[3] = species on record: Homo sapiens; assay: Antianaphylactic activity in human lung fragments assessed as inhibition of sheep anti-human IgE-induced histamine release at 0.18 ug/ml treated 10 mins prior to sheep anti-human IgE-challenge measured after 15 mins by superfusion assay relative to control; type: functional
Summary of the method: (§2)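 Human lung fragments in Tyrode's solution were incubated with the compound for 10 min, then challenged with sheep anti-human IgE and centrifuged for 15 min after challenge. Free and residual histamine were measured by superfusion bioassay on atropine-treated guinea pig ileum. % release and % inhibition were calculated from net release. Values are means of three experiments, each in duplicate.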

[4] = Antianaphylactic activity in rat mast cells assessed as inhibition of DNP-ovalbumin-induced histamine release after 15 mins by superfusion assay relative to 4-oxo-N-(5-tetrazolyl)-4H-l-benzopyran-2-carboxamide; type: functional, Mast cell; summary of the method: as §1
[5] = system: Rattus norvegicus; assay: Antiallergic activity in rat assessed as inhibition of DNP-ovalbumin-induced passive cutaneous anaphylaxis at 1 mg/kg, iv after 30 mins relative to control; type: functional; settings: Rattus norvegicus, iv, 0.5 h
Summary of the method: (§3)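 Female albino rats (groups of four) were shaved and sensitized by dorsal intradermal injection of 0.1 mL diluted rat reaginic anti-DNP-ovalbumin serum, raised with Bordetella pertussis adjuvant. After 48 h they were challenged iv with 2 mg DNP-ovalbumin in 0.5 mL 1% Evans blue/saline, with the compound given iv in aqueous solution at the same time. After 30 min, skin weals were scored visually on a 5-point scale; % inhibition was taken versus vehicle controls.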

[6] = species on record: Homo sapiens; assay: Antianaphylactic activity in human lung fragments assessed as inhibition of sheep anti-human IgE-induced histamine release at 180 ug/ml treated 10 mins prior to sheep anti-human IgE-challenge measured after 15 mins by superfusion assay relative to control; type: functional; summary of the method: as §2
[7] = system: Rattus norvegicus; assay: Antiallergic activity in iv dosed rat assessed as inhibition of DNP-ovalbumin-induced passive cutaneous anaphylaxis after 30 mins; type: functional; settings: 0.5 h; summary of the method: as §3
[8] = species on record: Homo sapiens; assay: Antianaphylactic activity in human lung fragments assessed as inhibition of sheep anti-human IgE-induced histamine release treated 10 mins prior to sheep anti-human IgE-challenge measured after 15 mins by superfusion assay; type: functional; summary of the method: as §2
[9] = species on record: Homo sapiens; assay: Antianaphylactic activity in human lung fragments assessed as inhibition of sheep anti-human IgE-induced histamine release at 1.8 ug/ml treated 10 mins prior to sheep anti-human IgE-challenge measured after 15 mins by superfusion assay relative to control; type: functional; summary of the method: as §2
[10] = species on record: Homo sapiens; assay: Antianaphylactic activity in human lung fragments assessed as inhibition of sheep anti-human IgE-induced histamine release at 18 ug/ml treated 10 mins prior to sheep anti-human IgE-challenge measured after 15 mins by superfusion assay relative to control; type: functional; summary of the method: as §2

With `O=C(Nc1nnn[nH]1)c1cc(=O)c2ccccc2o1` as the compound, how does the EC50 [1] read?
The EC50 was 0.08 µg/mL (≈ 0.311 µM).

What about the ED50 [2] of the same compound?
Its ED50 is 21 mg/kg.

What about the inhibition [3] of the same compound?
The inhibition was 5%.

And the “fold change (potency relative to reference compound)” value [4]?
Its value is 1.

What about the inhibition in vivo at 1 mg/kg [5] of the same compound?
Its inhibition in vivo at 1 mg/kg is 100%.

What about the inhibition [6] of the same compound?
The inhibition was 61.6%.

And the ED50 [7]?
Its ED50 is 0.037 mg/kg.

What about the inhibition [8] of the same compound?
The inhibition was “Dose-dependent effect”.

What about the inhibition [9] of the same compound?
The inhibition was 46.4%.

And the inhibition [10]?
The inhibition was 43.3%.
